Calls of active or inactive are those of the source. The rule behind the calls is not given here.
Assays:
[1] = tested on: MDA-MB-231; test: Cytotoxicity against human MDA-MB-231 cells assessed as cell viability at 2 to 4 uM after 24 hrs by MTT assay; type: functional, cell-based
Method in brief: (§1)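 Colo-205 (RPMI, 10% FCS) and MDA-MB-231 (DMEM, 2 mM glutamax, 10% FCS, penicillin/streptomycin) seeded at 1 104 cells/well, 18 h preincubation; fresh medium with compound at 0.5, 1, 2 and 4 µM for 24 h at 37 °C; MTT 2 h, formazan solubilised, OD 570 nm; DMSO ≤0.25%, DMSO-only wells as untreated control.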

[2] = tested on: COLO 205; test: Induction of apoptosis in human COLO205 cells assessed as caspase-3 activation at 2 uM after 24 hrs by ELISA; type: functional, cell-based
Method in brief: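 Colo-205 cells exposed 24 h at 2 µM; lysates in 2X reaction buffer with DTT plus caspase substrate, 1 h at 37 °C; fluorescence read at ex 400/em 505 nm; three independent experiments, mean ± S.D., versus untreated control.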

[3] = tested on: COLO 205; test: Cytotoxicity against human COLO205 cells assessed as reduction in cellular ATP level at 2 uM after 24 hrs by bioluminescence assay; type: functional, cell-based
Method in brief: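 Colo-205 cells exposed 24 h at 2 µM, lysed in ice-cold RIPA, debris spun off at 4 °C; intracellular ATP in supernatant by luciferin-luciferase bioluminescence kit; three independent experiments, mean ± S.D., untreated control.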

[4] = tested on: ZR-75-1; test: Growth inhibition of human ZR-75-1 cells after 48 hrs by sulforhodamine B assay; type: functional; details: ZR-75-1, 48 h
[5] = tested on: COLO 205; test: Cell cycle arrest in human COLO205 cells assessed as accumulation at G2/M phase at 2 uM after 24 hrs by propidium iodide staining-based FACS flow cytometric analysis (reference value: 29.52%); type: functional
[6] = tested on: SiHa; test: Growth inhibition of human SiHa cells after 48 hrs by sulforhodamine B assay; type: functional
[7] = molecular target: DNA topoisomerase 2-alpha (Homo sapiens) (UniProt P11388); test: Inhibition of human topoisomerase 2alpha-mediated relaxation of supercoiled pBR322 DNA at 2 uM after 30 mins by agarose gel electrophoresis
Chain of DNA topoisomerase 2-alpha (Homo sapiens) (P11388 whole entry): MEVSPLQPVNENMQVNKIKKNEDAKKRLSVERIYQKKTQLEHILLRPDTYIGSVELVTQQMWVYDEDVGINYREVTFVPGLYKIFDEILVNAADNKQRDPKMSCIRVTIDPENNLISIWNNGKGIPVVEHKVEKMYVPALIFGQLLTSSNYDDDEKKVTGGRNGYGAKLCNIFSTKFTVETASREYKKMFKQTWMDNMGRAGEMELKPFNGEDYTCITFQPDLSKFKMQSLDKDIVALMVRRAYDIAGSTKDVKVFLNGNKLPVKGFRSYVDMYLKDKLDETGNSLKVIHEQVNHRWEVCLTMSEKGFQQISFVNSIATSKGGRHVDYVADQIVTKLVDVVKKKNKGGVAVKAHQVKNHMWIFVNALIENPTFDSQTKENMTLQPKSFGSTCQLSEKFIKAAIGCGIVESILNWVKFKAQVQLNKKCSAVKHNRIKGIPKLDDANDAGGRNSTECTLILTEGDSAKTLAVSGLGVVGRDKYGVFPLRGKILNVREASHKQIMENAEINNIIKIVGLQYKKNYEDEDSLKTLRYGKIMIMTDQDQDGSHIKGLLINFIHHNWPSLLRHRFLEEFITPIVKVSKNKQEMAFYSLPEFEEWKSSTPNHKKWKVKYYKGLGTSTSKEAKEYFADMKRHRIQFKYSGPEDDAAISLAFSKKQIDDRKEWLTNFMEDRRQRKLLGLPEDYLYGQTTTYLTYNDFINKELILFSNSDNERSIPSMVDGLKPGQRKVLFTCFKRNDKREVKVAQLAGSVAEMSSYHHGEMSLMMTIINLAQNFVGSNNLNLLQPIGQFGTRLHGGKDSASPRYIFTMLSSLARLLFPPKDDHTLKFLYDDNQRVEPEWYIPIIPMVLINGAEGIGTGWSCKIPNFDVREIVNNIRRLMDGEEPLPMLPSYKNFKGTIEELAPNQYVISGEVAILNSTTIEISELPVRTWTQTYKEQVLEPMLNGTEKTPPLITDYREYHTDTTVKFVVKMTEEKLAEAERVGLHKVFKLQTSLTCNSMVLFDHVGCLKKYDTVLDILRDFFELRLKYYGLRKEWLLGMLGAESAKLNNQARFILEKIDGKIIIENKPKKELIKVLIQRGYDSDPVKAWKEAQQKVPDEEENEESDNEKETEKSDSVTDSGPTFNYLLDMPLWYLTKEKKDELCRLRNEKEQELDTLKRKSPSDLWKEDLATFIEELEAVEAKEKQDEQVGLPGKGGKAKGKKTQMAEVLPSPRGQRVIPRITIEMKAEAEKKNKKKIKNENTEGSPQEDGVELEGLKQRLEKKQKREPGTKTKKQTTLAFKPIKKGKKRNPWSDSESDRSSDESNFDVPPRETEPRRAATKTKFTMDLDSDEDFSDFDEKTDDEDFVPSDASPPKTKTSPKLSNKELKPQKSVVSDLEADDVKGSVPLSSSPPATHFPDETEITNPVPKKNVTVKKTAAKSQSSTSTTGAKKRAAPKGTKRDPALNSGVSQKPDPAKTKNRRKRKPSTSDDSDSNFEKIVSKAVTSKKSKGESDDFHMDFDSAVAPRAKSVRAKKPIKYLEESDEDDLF
Method in brief: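 Purified human topoisomerase IIα (4 units) with 200 ng supercoiled pBR322 and compound at 2 µM, 30 min at 30 °C in 10 mM Tris-HCl pH 7.9, 50 mM NaCl, 5 mM MgCl2, 1 mM EDTA, 1 mM ATP, 15 µg/mL BSA; EDTA-stopped; 1% agarose gel in TAE, ethidium bromide, UV visualisation.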

[8] = tested on: COLO 205; test: Cytotoxicity against human COLO205 cells assessed as viable cells at 2 uM after 24 hrs by trypan blue exclusion assay; type: functional, cell-based
Method in brief: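 Colo-205 cells treated 24 h at 1, 2 and 4 µM, trypsinised, mixed with 0.4% trypan blue (10 µl per 100 µl cells), counted on haemocytometer; percentage dead cells calculated; triplicate samples.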

[9] = tested on: COLO 205; test: Cell cycle arrest in human COLO205 cells assessed as accumulation at S phase at 2 uM after 24 hrs by propidium iodide staining-based FACS flow cytometric analysis (reference value: 4.21%); type: functional
[10] = tested on: MDA-MB-231; test: Cytotoxicity against human MDA-MB-231 cells assessed as cell viability at <0.5 to 1 uM after 24 hrs by MTT assay; type: functional, cell-based; method in brief: as §1
[11] = tested on: A549; test: Growth inhibition of human A549 cells after 48 hrs by sulforhodamine B assay; type: functional
[12] = tested on: COLO 205; test: Growth inhibition of human COLO205 cells after 48 hrs by sulforhodamine B assay; type: functional
[13] = tested on: COLO 205; test: Cell cycle arrest in human COLO205 cells assessed as accumulation at G0/G1 phase at 2 uM after 24 hrs by propidium iodide staining-based FACS flow cytometric analysis (reference value: 65.23%); type: functional
[14] = tested on: COLO 205; test: Cytotoxicity against human COLO205 cells assessed as cell viability at 2 to 4 uM after 24 hrs by MTT assay; type: functional, cell-based; method in brief: as §1
[15] = tested on: MCF7; test: Growth inhibition of human MCF7 cells after 48 hrs by sulforhodamine B assay; type: functional; details: MCF7, 48 h
[16] = tested on: HOP-62; test: Growth inhibition of human HOP62 cells after 48 hrs by sulforhodamine B assay; type: functional
[17] = tested on: KB; test: Growth inhibition of human KB cells after 48 hrs by sulforhodamine B assay; type: functional
[18] = (§2) Growth inhibition of human Gurav cells after 48 hrs by sulforhodamine B assay; type: functional
[19] = tested on: COLO 205; test: Induction of apoptosis in human COLO205 cells assessed as caspase-3 activation at 2 uM after 24 hrs by Western blotting analysis; type: functional, cell-based
Method in brief: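 Colo-205 cells grown to 80% confluency, 2 µM final for 24 h; RIPA lysates with protease inhibitors, Bradford-quantified, 50 µg protein per lane on 12% SDS-PAGE, PVDF transfer, probed overnight at 4 °C for active caspase-3, β-actin as loading control, chemiluminescent detection.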

[20] = tested on: COLO 205; test: Cytotoxicity against human COLO205 cells assessed as cell viability at <0.5 to 1 uM after 24 hrs by MTT assay; type: functional, cell-based; method in brief: as §1
[21] = tested on: A2780; test: Growth inhibition of human A2780 cells after 48 hrs by sulforhodamine B assay; type: functional
[22] = (§3) Growth inhibition of human DWD cells after 48 hrs by sulforhodamine B assay; type: functional
[23] = tested on: Gurav; test: as §2; type: functional
[24] = tested on: DWD; test: as §3; type: functional

Structure (SMILES) | Activity [1] | Activity [2] | Activity [3] | GI50 [4] | Activity [5] | GI50 [6] | Inhibition of relaxation (qualitative call) [7] | Activity [8] | Percent of cells in S phase [9] | Activity [10] | GI50 ([11]; A549, 48 h) | GI50 ([12]; COLO 205, 48 h) | Activity [13] | Activity [14] | GI50 [15] | GI50 ([16]; HOP-62, 48 h) | GI50 [17] | GI50 [18] | GI50 ([21]; A2780, 48 h) | GI50 [22] | other results
COc1cc([C@@H]2c3cc4c(cc3[C@@H](NC(=O)c3ccc(NC(=O)NCCCl)cc3)[C@H]3COC(=O)[C@H]23)OCO4)cc(OC)c1OC | Active | Active | Active | 2900 nM | 18.15% | inactive | Active | Active | 5.62% | inactive | 1120 nM | 10 nM | 76.22% | Active | 100 nM | 120 nM | 210 nM | 100 nM | 1300 nM | 1600 nM | Activity [19]: Active; Activity [20]: inactive
COc1cc([C@@H]2c3cc4c(cc3[C@@H](NC(=O)c3ccc(NC(=O)Nc5ccc(F)c(Cl)c5)cc3)[C@H]3COC(=O)[C@H]23)OCO4)cc(OC)c1OC | – | – | – | 2900 nM | – | inactive | – | – | – | – | 1500 nM | 2520 nM | – | – | 120 nM | 2710 nM | 2010 nM | – | – | 2610 nM | GI50 [23]: inactive; GI50 [21]: inactive
COc1cc([C@@H]2c3cc4c(cc3[C@@H](NC(=O)c3ccc(NC(=O)Nc5cccc(Cl)c5)cc3)[C@H]3COC(=O)[C@H]23)OCO4)cc(OC)c1OC | – | – | – | 2900 nM | – | inactive | – | – | – | – | – | 2600 nM | – | – | 2600 nM | 2500 nM | inactive | 2010 nM | 2800 nM | 2300 nM | GI50 [11]: inactive
COc1cc([C@@H]2c3cc4c(cc3[C@@H](NC(=O)c3ccc(NC(=O)Nc5ccc(Br)s5)cc3)[C@H]3COC(=O)[C@H]23)OCO4)cc(OC)c1OC | – | – | – | 2400 nM | – | 2900 nM | – | – | – | – | 1400 nM | – | – | – | 120 nM | 2600 nM | 2500 nM | – | 2100 nM | 100 nM | GI50 [12]: inactive; GI50 [23]: inactive
COc1cc([C@@H]2c3cc4c(cc3[C@@H](NC(=O)c3ccc(NC(=O)Nc5cc(C)cc(C)c5)cc3)[C@H]3COC(=O)[C@H]23)OCO4)cc(OC)c1OC | – | – | – | 2910 nM | – | inactive | – | – | – | – | – | – | – | – | 150 nM | – | 2310 nM | 2700 nM | – | 1600 nM | GI50 [11]: inactive; GI50 [12]: inactive; GI50 [16]: inactive; GI50 [21]: inactive
COc1ccc(NC(=O)Nc2ccc(C(=O)N[C@@H]3c4cc5c(cc4[C@@H](c4cc(OC)c(OC)c(OC)c4)[C@H]4C(=O)OC[C@@H]43)OCO5)cc2)cc1 | Active | Active | Active | 180 nM | 17.88% | inactive | Active | Active | 5.09% | inactive | 1500 nM | 20 nM | 76.61% | Active | 1100 nM | 120 nM | 2310 nM | 240 nM | 1350 nM | 1700 nM | Activity [19]: Active; Activity [20]: inactive
COc1cccc2c1C(=O)c1c(O)c3c(c(O)c1C2=O)C[C@@](O)(C(=O)CO)C[C@@H]3O[C@H]1C[C@H](N)[C@H](O)[C@H](C)O1 [DOXORUBICIN] | – | – | – | – | – | 170 nM | – | – | – | – | – | 140 nM | – | – | 170 nM | 140 nM | 170 nM | 170 nM | 160 nM | 100 nM | –
COc1cc([C@@H]2c3cc4c(cc3[C@@H](NC(=O)c3ccc(NC(=O)NCCBr)cc3)[C@H]3COC(=O)[C@H]23)OCO4)cc(OC)c1OC | Active | Active | Active | 160 nM | 19.94% | 210 nM | Active | Active | 5.96% | inactive | 100 nM | 10 nM | 74.1% | Active | 140 nM | 100 nM | inactive | 1850 nM | 140 nM | 170 nM | Activity [19]: Active; Activity [20]: inactive
COc1cc([C@@H]2c3cc4c(cc3[C@@H](NC(=O)c3ccc(NC(=O)NCc5ccco5)cc3)[C@H]3COC(=O)[C@H]23)OCO4)cc(OC)c1OC | – | – | – | 2600 nM | – | inactive | – | – | – | – | 2620 nM | 2340 nM | – | – | 2900 nM | – | 1930 nM | – | 2300 nM | 2500 nM | GI50 [16]: inactive; GI50 [23]: inactive
COc1cc([C@@H]2c3cc4c(cc3[C@@H](NC(=O)c3ccc(NC(=O)Nc5cccc6ccccc56)cc3)[C@H]3COC(=O)[C@H]23)OCO4)cc(OC)c1OC | – | – | – | 2000 nM | – | 2300 nM | – | – | – | – | 2010 nM | 2230 nM | – | – | 110 nM | – | inactive | 2900 nM | 2220 nM | – | GI50 [16]: inactive; GI50 [24]: inactive
